In ChEMBL document CHEMBL1146180, “Synthesis and evaluation of [18F] labeled pyrimidine nucleosides for positron emission tomography imaging of herpes simplex virus 1 thymidine kinase gene expression” (J Med Chem, 2006):

Experiments:
[1] = Partition coefficient, log P at pH 7.4; format: physicochemical; details: octanol/water
Outline: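 Octanol/PBS shake-flask: 20 µL radiolabeled tracer in saline added to 0.5 mL each 1-octanol and PBS (pH 6.4, 7.0, 7.4, 8.4); vortexed 1 min, centrifuged 5 min; 20 µL of each layer weighed and 18F gamma-counted (400-550 keV). log P = log10(counts per g octanol / counts per g water).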

RG2 [2] = test: Uptake in HSV1 thymidine kinase expressing rat RG2TK+ cells; format: ADME, cell-based
Outline: (§1)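 Paired time-course uptake over 120 min in HSV1-tk transduced RG2TK+ and wild-type RG2 cells. Medium held 18F tracer (10 kBq/mL) with [3H]TdR (3.7 kBq/mL) and [14C]FIAU (0.37 kBq/mL) as references. 18F gamma-counted at once, 3H/14C by liquid scintillation 24-36 h later. Net accumulation rate, (mL medium/min)/g cells, taken from slope of (dpm/g cells)/(dpm/mL medium) vs time and normalized to TdR.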

RG2 [3] = test: Uptake in rat RG2 cells; format: ADME, cell-based; outline: as §1
RG2 [4] = test: Ratio of uptake in rat RG2TK+ cells to RG2 cells; format: ADME, cell-based; outline: as §1

SMILES	logD [1]	Drug uptake (RG2 [2])	Drug uptake (RG2 [3])	Ratio (RG2 [4])
O=c1[nH]c(=O)n([C@@H]2O[C@H](CO)[C@@H](O)[C@@H]2[18F])cc1C(F)(F)F	0.03	51 µL/min/mg	4 µL/min/mg	13
O=c1[nH]c(=O)n([C@@H]2O[C@H](CO)[C@@H](O)[C@@H]2F)cc1CC[18F]	–	290 µL/min/mg	0.53 µL/min/mg	550
O=c1[nH][14c](=O)n([C@@H]2O[C@H](CO)[C@@H](O)[C@@H]2F)cc1I	-0.1	274 µL/min/mg	48 µL/min/mg	5.7
CCCc1cn([C@@H]2O[C@H](CO)[C@@H](O)[C@@H]2[18F])c(=O)[nH]c1=O	0.5	14 µL/min/mg	-1 µL/min/mg	–
Nc1nc(=O)c2ncn(CCC(CO)C[18F])c2[nH]1 (stereo not drawn)	–	22 µL/min/mg	3.2 µL/min/mg	6.9
Nc1nc(O)c2ncn(COC(CO)C[18F])c2n1 (stereo not drawn)	–	7.7 µL/min/mg	0.4 µL/min/mg	19
O=c1[nH]c(=O)n([C@@H]2O[C@H](CO)[C@@H](O)[C@@H]2[18F])cc1/C=C/Br	1.02	35 µL/min/mg	-1 µL/min/mg	–
